Assay outcomes from PubChem BioAssay.
The list is not random: actives were taken first. Their share in the collection is about 2.4%.
Cneo AK release: Cryptococcus neoformans lysis via adenylate kinase release. C. neoformans lysis, adenylate kinase release luminescence, 4 h; normalised: neutral wells 0, clomiphene wells 100. lysis activity, % at 15 µM. 360,000 tested, 0.2% active;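 active = mean lysis activity across replicates of at least 80%, whatever share of replicates individually reach that level; inactive = mean lysis activity below 80%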
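Signal: Adenylate kinase release luminescence | Assay system: Log-phase Cryptococcus neoformans yeast cells | Input: Cells at 5 × 10^6 per mL | Buffer or medium: Fresh YPD growth medium | Compound: Single dose | Schedule: Static 4 h at 37 °C with compound, 1 h detection | Controls: Clomiphene | Read-out: Luminescence rise reflecting yeast cell lysis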
Rtt109 Vps75: inhibitors of Candida albicans Rtt109/Vps75 histone acetyltransferase. Q5AAJ8. purified Rtt109/Vps75, ThioGlo CoA-SH fluorescence, 4 h. inhibition, % at 34.9 µM. 330,000 tested, 0.16% active. AID 540336;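 active = inhibition of at least 50% in every replicate; inconclusive = best replicate reaches 50% inhibition but some replicates fall short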
Target sequence (Q5AAJ8 whole entry, looked up): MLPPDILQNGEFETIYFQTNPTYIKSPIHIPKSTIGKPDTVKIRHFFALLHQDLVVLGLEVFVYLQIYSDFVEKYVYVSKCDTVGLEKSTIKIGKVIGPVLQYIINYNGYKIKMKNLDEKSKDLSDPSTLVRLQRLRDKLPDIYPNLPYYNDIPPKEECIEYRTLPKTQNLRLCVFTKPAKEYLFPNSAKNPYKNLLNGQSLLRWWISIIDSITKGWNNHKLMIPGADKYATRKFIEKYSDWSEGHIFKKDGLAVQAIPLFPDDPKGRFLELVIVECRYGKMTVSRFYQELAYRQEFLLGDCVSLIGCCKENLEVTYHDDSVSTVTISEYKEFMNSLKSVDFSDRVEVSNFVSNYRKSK
dFosB act: enhances mouse delta FosB homodimer DNA binding; P13346; activation, % at 25 µM; AID 493131; purified delta FosB, TAMRA-CDK5 oligo fluorescence polarization; percent of positive-control signal above neutral wells; 340,000 tested, 0.99% active;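 active = mean activation above about 17%, with every replicate also reaching it, limit read from the data, passing the limit was not always enough; inconclusive = only one of the two conditions met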
miR122 inh: inhibitors of miR-122 in Huh7 cells. Huh7 miR-122 Renilla luciferase sensor, 48 h; neutral wells = 0, positive control = 100. activation (reporter increase), % at 12.5 µM. 340,000 tested, 0.3% active;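 active = mean replicate activation score at least 90 and every replicate individually at or above 90; inconclusive = only one of the two criteria met; inactive = neither criterion met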;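 note: higher luciferase means less miR-122 activity so hits act as miR-122 inhibitors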
HIV Env fusion: inhibitors of HIV Env-mediated cell fusion; 360,000 tested, 1.1% active; inhibition, % at 12.3 µM; HeLa-JRFL Env/CEM21 cell fusion, luciferase;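 active = mean replicate inhibition score of at least 50 and every replicate individually at or above 50; inconclusive = only one of the two criteria met; inactive = mean below 50 and not all replicates reaching 50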
GSIS activator: primary screen for activators of insulin secretion dependent on glucose, INS-1E cells, GLuc reporter luminescence; INS-1E GLuc reporter insulin secretion, 2-3 h; 370,000 tested, 0.61% active; activation, % at 16.6 µM;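 active = lowest replicate activation of at least 40%, so every replicate reaches that level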
Hits are given with their value; - = inactive; ? = inconclusive; . = no result given; + = active, no number; [ ] = remark or other dose.

SMILES	Cneo AK release	Rtt109 Vps75	dFosB act	miR122 inh	HIV Env fusion	GSIS activator
C(=Nn1cnnc1)c1ccc2c(c1)CCC2	82	.	.	-	-	-
Cc1cccc(CNc2ncnc3ccc(-c4ccoc4)cc23)c1	-	-	-	-	-	.
COC(=O)c1c(C)[nH]c(C(=O)/C=C/c2ccc(C)cc2)c1C	-	-	-	.	-	-
N#Cc1ccc(-c2ccc3c(c2)[C@@H]2[C@@H](CCN2Cc2ccc4c(c2)OCO4)[C@@H](CO)N3)cc1	-	.	.	-	.	-
COc1ccc(S(=O)(=O)NCc2ccco2)c2ccccc12	-	-	-	95.8	.	-
Cn1c(=O)oc2cc(S(=O)(=O)NCc3ccncc3)ccc21	-	-	-	-	100	.
Cc1ccnc(NCc2cc(C)ccc2O)c1	-	-	-	211.0	-	-
C/C(=N\N=C(/N)SC1CC(=O)N(c2ccc(Cl)cc2)C1=O)c1cccs1 (stereo not given)	-	-	-	-	-	.
Cc1csc(CNc2ncnc3ccc(-c4ccc5c(c4)OCO5)cc23)c1	-	-	-	-	61	-
COc1ccccc1C(C[N+](=O)[O-])c1c(N)n(C)c(=O)n(C)c1=O (stereo not given)	-	.	.	-	-	-
CCN1/C(=C/C(C)=C/c2sc3ccccc3[n+]2CC)Sc2ccccc21	-	134	507	-	-	-
COc1ccc2c3c([nH]c2c1)[C@@H](CO)N(C(=O)C1CCCC1)CC31CN(Cc2cccc(F)c2)C1	.	.	.	.	.	-
O=C(NC1CCCC1)C(c1ccccc1F)N(C(=O)Cc1cccs1)c1ccc2c(c1)OCCO2 (stereo not given)	.	-	-	172	-	-
COc1ccccc1N1CCN(Cc2ccc(O)c3ncccc23)CC1	-	-	-	-	75	-
C[C@@H]1CN([C@H](C)CO)S(=O)(=O)c2ccc(C#Cc3ccncc3)cc2O[C@@H]1CN(C)C(=O)C1CCOCC1	-	.	.	-	-	-
CN(C)CC(=O)N[C@H]1CC[C@@H](CCNC(=O)C2CCCC2)O[C@H]1CO	-	.	.	-	-	-
CCCCCCCCN1C(=O)[C@H](CC(=O)NCc2cccs2)C[C@@]2(C(=O)OCC)CCCC=C12	.	.	.	.	88.2	-
COC(=O)c1cn(NC(=O)Cc2c(F)cccc2Cl)c(=O)c2ccccc12	.	-	-	.	-	-
CC(NC(=O)C12CC3CC(C)(CC(C)(C3)C1)C2)c1ccncc1 (stereo not given)	-	-	-	-	64.8	-
C[C@H](CO)N1C[C@H](C)[C@@H](CN(C)S(=O)(=O)c2ccc(F)cc2)Oc2ccc(NS(=O)(=O)c3ccc(F)cc3)cc2CC1=O	-	.	.	-	-	-
O=C(NCCN1CCOCC1)/C(=C/c1ccccc1)NC(=O)c1ccccc1	-	-	-	-	-	47
O=C(O)C(Cc1ccccc1)N1C(=O)c2ccccc2C1=O (stereo not given)	-	-	-	-	-	.
C[C@H]1CN([C@@H](C)CO)C(=O)Cc2cc(NC(=O)Nc3ccccc3)ccc2O[C@H]1CN(C)S(=O)(=O)c1ccccc1	-	.	.	-	70[16.7 µM]	.
C[C@@H]1CCCCO[C@H](CN(C)C(=O)CCCN(C)C)[C@@H](C)CN([C@H](C)CO)C(=O)c2cc(NS(C)(=O)=O)ccc2O1	-	.	.	-	-	-
CNC(=S)N/N=C/c1ccc(-c2ccc(Cl)c([N+](=O)[O-])c2)o1	.	-	-	-	-	46
SMILES	Cneo AK release	Rtt109 Vps75	dFosB act	miR122 inh	HIV Env fusion	GSIS activator
Cc1cc(C)c(C)c(S(=O)(=O)NCc2ccncc2)c1C	.	-	-	122	57	-
C[C@@H]1CN([C@@H](C)CO)C(=O)c2cc(NC(=O)Nc3cccc4ccccc34)ccc2O[C@@H](C)CCCCO[C@H]1CN(C)C(=O)c1ccccc1	-	.	.	-	61[16.7 µM]	-
CC1CC(C)CN(C(=O)CSC2=Nc3ccccc3C3=NC(Cc4c[nH]c5ccccc45)C(=O)N23)C1 (stereo not given)	-	-	-	211.9	.	.
O=C(NCC1CC1)[C@@H]1[C@@H](CO)[C@@H]2Cn3c(ccc(/C=C/c4ccccc4)c3=O)[C@H]1N2C(=O)C1CCC1	-	.	.	.	-	-
CC(C(=O)NC1C=CS(=O)(=O)C1)N1C(=O)/C(=C/c2ccc(Cl)cc2)SC1=S (stereo not given)	-	138.8	-	-	-	-
Fc1ccc(C2=Nc3cccc4cccc(c34)N2)cc1	-	.	-	-	-	-
CO[C@@H]1CN(C)C(=O)c2cc(NC(=O)c3cc(C)on3)ccc2OC[C@@H](C)N(S(=O)(=O)c2cccc(F)c2)C[C@H]1C	-	.	.	.	.	.
Cc1cc([N+](=O)[O-])cc2ncccc12	.	-	-	-	.	86.4
C[C@H]1CN([C@@H](C)CO)C(=O)Cc2cc(NS(=O)(=O)c3ccc(F)cc3)ccc2O[C@H]1CN(C)S(=O)(=O)c1ccc(F)cc1	100.2	.	.	-	-	-
FC(F)(F)c1cc(CCN2CCNC[C@H]2Cc2cccc3ccccc23)cc(C(F)(F)F)c1	-	-	-	.	-	+
O=C(Nc1nnc(-c2ccc(F)cc2)s1)C1CCN(S(=O)(=O)c2ccc(Cl)cc2)CC1	.	-	-	.	-	60
COc1ccc2c3c(n(C)c2c1)[C@@H](CO)NCC31CCN(C(=O)c2ccc(F)cc2)CC1	.	.	.	.	.	-
CCC(=O)N(C)C[C@@H]1Oc2cc(C#Cc3ccncc3)ccc2S(=O)(=O)N([C@@H](C)CO)C[C@@H]1C	-	.	.	-	-	-
Cc1cc(NC(=O)c2ccccc2F)n(-c2nc3ccccc3[nH]2)n1	-	-	-	-	-	64.3
Cc1cccc(C)c1NC(=O)C1c2ccccc2OCC(=O)N1CCCN1CCOCC1 (stereo not given)	.	.	.	.	-	47.2
C[C@H]1CN(C)C(=O)c2cc(N(C)C)ccc2O[C@@H]1CN(C)C	.	.	.	.	.	-
C[C@H](CO)N1C[C@H](C)[C@H](CN(C)Cc2cccc(C(F)(F)F)c2)Oc2ncc(/C=C/c3ccccc3)cc2C1=O	-	.	.	-	.	-
CON(C)c1nc(OCCNC(=O)OCc2ccc(Cl)cc2C)nc(N(C)C)n1	-	-	-	-	150.3	.
